ChEMBL document CHEMBL3627612, “Hirsutinolide Series Inhibit Stat3 Activity, Alter GCN1, MAP1B, Hsp105, G6PD, Vimentin, TrxR1, and Importin α-2 Expression, and Induce Antitumor Effects against Human Glioma” (J Med Chem, 2015)
Calls of active or inactive are those of the source. The calls are words filed in the database; no cut-off is given here.

Columns and labels:
Glioma cell [1] = assay: Cytotoxicity against human Glioma (G22) patient-derived mouse xenograft cells at 5 uM after 24 hrs by cyquant assay; assay type: functional, cell-based
[2] = biological target: T1, Signal transducer and activator of transcription 3 (Homo sapiens, UniProt P40763); assay: Inhibition of Stat3 dimer DNA binding activity in human U251MG cells nuclear extract after 1.5 hrs by EMSA using radiolabeled probe hSIE
[3] = biological target: T1, Signal transducer and activator of transcription 3; assay: Inhibition of Stat3 dimer DNA binding activity in human U251MG cells nuclear extract at 5 uM after 0.5 to 24 hrs by EMSA using radiolabeled probe hSIE; assay type: cell-based; conditions: U-251
Summary of the method: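 Sub-confluent U251MG or U373MG cells treated with compound (5 μM for 0–24 h, or 0–5 μM for 1.5 h). Stat3:DNA bands scanned, quantified and plotted against concentration to derive IC50. Controls were 0.025% DMSO.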

MDA-MB-231 [4] = assay: Antiproliferative activity against human MDA-MB-231 cells at 5 uM for 72 hrs by cyquant assay; assay type: functional, cell-based
MDA-MB-231 [5] = assay: Antiproliferative activity against human MDA-MB-231 cells for 72 hrs by cyquant assay; assay type: functional, cell-based; conditions: MDA-MB-231, 72 h
Summary of the method: (§1)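 CyQuant proliferation assay after 72 h compound exposure of cultured cells; relative viability normalized to DMSO-treated control; IC50 values derived. Glioma lines grown in RPMI or DMEM with 10% FBS and 1% nonessential amino acids.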

MCF7 = assay: Anticlonogenic activity against human MCF7 cells for 72 hrs measured after 4 weeks by crystal-violet staining based assay; assay type: functional, cell-based
Summary of the method: (§2)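 Single-cell seeding at 250 cells per well; cells treated once the next day for 72 h with 0–5 μM compound, then grown until large colonies were visible (NIH3T3 1 week, MDA-MB-231 and U251MG 2 weeks, MCF-7 4 weeks). Colonies stained with crystal violet for 4 h, imaged and counted.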

U-251 [6] = assay: Effect on SOCS3 expression in human U251MG cells at 5 uM after 0.5 to 24 hrs by immunoblot analysis; assay type: functional, cell-based
Summary of the method: (§3)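 U251MG cells treated with 5 μM compound for 0–24 h; whole-cell lysates of equal total protein immunoblotted. Controls were 0.025% DMSO-treated cells. Representative of 2–4 independent determinations.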

U-251 [7] = assay: Effect on PTP1B expression in human U251MG cells at 5 uM after 0.5 to 24 hrs by immunoblot analysis; assay type: functional, cell-based; summary of the method: as §3
[8] = Antiproliferative activity against human SF295 cells for 72 hrs by cyquant assay; assay type: functional, cell-based; conditions: SF-295, 72 h; summary of the method: as §1
NIH3T3 = assay: Inhibition of Stat5 dimer DNA binding activity in EGF-stimulated mouse NIH3T3 nuclear extract expressing human EGFR at 5 uM preincubated for 30 mins followed by addition of radiolabeled probe MGFe for 30 mins by EMSA; assay type: cell-free
[9] = Antiproliferative activity against human Glioma (G12) patient derived xenograft cells at 5 uM after 72 hrs by cyquant assay; assay type: functional, Glioma cell
[10] = Cytotoxicity against mouse NIH/3T3 cells assessed as colony survival at 1 to 5 uM for 72 hrs measured after 1 week by crystal-violet staining based assay; assay type: cell-based; conditions: nih3t3, 5 µM; summary of the method: as §2
U-251 [11] = assay: Cytotoxicity against human U251MG cells at 2.5 to 5 uM after 19 hrs; assay type: functional, cell-based
[12] = Antiproliferative activity against human Glioma (G22) patient derived xenograft cells at 5 uM after 72 hrs by cyquant assay; assay type: functional, Glioma cell
[13] = biological target: Signal transducer and activator of transcription 3 (Mus musculus) (UniProt P42227); assay: Inhibition of Stat3 dimer DNA binding activity in mouse NIH3T3/vSrc nuclear extract at 5 uM preincubated for 30 mins followed by addition of radiolabeled probe hSIE for 30 mins by EMSA
[14] = biological target: T2, Signal transducer and activator of transcription 1 (Mus musculus) (UniProt P42225); assay: Inhibition of Stat1 dimer DNA binding activity in EGF-stimulated mouse NIH3T3 nuclear extract expressing human EGFR assessed as residual activity at 5 uM preincubated for 30 mins followed by addition of radiolabeled probe hSIE for 30 mins by EMSA
T2 sequence (whole entry): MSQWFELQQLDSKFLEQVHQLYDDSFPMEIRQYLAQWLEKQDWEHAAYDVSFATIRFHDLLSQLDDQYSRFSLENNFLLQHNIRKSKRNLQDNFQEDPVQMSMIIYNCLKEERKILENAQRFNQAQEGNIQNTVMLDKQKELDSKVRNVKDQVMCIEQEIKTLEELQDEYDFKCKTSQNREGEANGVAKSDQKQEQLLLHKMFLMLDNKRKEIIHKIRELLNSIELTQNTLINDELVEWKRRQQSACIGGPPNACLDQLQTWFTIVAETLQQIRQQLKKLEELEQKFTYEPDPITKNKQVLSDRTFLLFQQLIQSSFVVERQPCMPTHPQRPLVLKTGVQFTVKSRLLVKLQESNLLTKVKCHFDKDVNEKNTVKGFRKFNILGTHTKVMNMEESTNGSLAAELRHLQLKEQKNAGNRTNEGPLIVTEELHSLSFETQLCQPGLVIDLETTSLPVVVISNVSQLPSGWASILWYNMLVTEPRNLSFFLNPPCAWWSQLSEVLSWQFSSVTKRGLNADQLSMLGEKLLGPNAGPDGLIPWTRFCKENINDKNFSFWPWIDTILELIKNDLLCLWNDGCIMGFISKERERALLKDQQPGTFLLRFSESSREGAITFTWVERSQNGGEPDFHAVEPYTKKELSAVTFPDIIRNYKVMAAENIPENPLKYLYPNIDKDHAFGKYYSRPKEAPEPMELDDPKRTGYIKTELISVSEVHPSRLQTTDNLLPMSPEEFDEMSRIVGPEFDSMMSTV

MDA-MB-231 [15] = assay: Anticlonogenic activity against human MDA-MB-231 cells for 72 hrs measured after 2 weeks by crystal-violet staining based assay; assay type: functional, cell-based; summary of the method: as §2
Glioma cell [16] = assay: Effect on cell morphology in human Glioma (G22) patient derived xenograft cells assessed as 3D spheroids formation at 5 uM for 24 hrs measured after 48 hrs by inverted fluorescence microscope analysis; assay type: functional
Summary of the method: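 G22 patient-derived xenograft glioma cells seeded at 1,000 cells/well in ultra-low-binding round-bottom wells, grown 48 h into 3D spheroids, then treated once with 5 μM compound or DMSO; matrigel added after 24 h. Spheroids imaged at 5× magnification on an inverted fluorescence microscope every 24 h for up to 120 h.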

[17] = biological target: T1, Signal transducer and activator of transcription 3; assay: Binding affinity to Stat3 (unknown origin) by NMR analysis
[18] = biological target: RAC-alpha serine/threonine-protein kinase (Homo sapiens) (UniProt P31749); assay: Modulation of Akt phosphorylation in human U251MG cells at 5 uM after 0.5 to 24 hrs by immunoblot analysis; assay type: cell-based; conditions: U-251; summary of the method: as §3
[19] = biological target: Mitogen-activated protein kinase; ERK1/ERK2 (Homo sapiens) (UniProt P27361+P28482); assay: Modulation of Erk1/2 phosphorylation in human U251MG cells at 5 uM after 0.5 to 24 hrs by immunoblot analysis; assay type: cell-based; conditions: U-251
Summary of the method: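 U251MG glioma cells (RPMI or DMEM, 10% FBS, 1% nonessential amino acids) treated with 5 μM compound for 0–24 h; 0.025% DMSO control. Whole-cell lysates of equal total protein immunoblotted for pErk1/2, Erk1/2, pJAK2 and JAK2 with β-actin or GAPDH loading controls. Representative of 2–4 independent determinations.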

Sequence of Mitogen-activated protein kinase; ERK1/ERK2 (Homo sapiens) (P27361 whole entry, looked up): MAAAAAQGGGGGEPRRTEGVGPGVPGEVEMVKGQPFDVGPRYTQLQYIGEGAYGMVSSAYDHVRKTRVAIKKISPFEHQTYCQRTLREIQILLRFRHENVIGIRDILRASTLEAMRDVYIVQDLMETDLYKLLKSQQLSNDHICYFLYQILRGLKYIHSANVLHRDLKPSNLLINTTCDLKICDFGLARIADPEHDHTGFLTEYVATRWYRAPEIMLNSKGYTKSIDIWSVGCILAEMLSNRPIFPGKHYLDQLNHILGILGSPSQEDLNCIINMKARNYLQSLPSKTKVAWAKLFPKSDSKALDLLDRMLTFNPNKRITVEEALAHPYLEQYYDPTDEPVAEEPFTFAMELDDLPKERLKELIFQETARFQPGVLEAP
Sequence of Mitogen-activated protein kinase; ERK1/ERK2 (Homo sapiens) (P28482 whole entry, looked up): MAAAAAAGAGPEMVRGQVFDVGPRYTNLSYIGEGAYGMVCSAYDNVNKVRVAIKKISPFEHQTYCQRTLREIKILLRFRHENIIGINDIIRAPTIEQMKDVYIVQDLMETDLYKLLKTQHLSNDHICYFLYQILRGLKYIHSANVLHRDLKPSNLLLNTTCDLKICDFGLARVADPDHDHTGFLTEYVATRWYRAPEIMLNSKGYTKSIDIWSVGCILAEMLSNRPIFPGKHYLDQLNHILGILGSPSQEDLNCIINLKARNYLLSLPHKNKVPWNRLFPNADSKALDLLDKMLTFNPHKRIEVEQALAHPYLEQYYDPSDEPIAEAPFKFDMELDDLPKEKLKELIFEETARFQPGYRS
Sequence of Signal transducer and activator of transcription 3 (Mus musculus) (P42227 whole entry): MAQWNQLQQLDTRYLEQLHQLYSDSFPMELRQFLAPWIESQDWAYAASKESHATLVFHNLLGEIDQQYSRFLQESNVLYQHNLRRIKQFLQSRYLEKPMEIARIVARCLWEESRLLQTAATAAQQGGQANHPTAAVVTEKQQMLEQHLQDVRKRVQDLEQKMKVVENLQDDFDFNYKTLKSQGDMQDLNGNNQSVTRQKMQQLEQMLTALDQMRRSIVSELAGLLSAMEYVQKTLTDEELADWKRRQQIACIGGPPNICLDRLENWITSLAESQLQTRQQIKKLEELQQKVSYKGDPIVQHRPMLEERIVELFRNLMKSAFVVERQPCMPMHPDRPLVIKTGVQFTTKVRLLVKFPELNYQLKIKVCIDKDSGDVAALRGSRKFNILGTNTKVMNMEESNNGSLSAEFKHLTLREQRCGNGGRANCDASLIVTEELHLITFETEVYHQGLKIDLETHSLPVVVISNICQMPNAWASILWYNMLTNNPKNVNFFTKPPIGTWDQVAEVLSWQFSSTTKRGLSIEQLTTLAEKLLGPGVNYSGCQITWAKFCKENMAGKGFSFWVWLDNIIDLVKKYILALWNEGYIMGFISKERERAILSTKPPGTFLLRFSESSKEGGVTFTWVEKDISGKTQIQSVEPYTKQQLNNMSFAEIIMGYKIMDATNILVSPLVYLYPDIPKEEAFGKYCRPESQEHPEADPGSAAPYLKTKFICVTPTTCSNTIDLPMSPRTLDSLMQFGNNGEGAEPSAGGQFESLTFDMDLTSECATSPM
Sequence of RAC-alpha serine/threonine-protein kinase (Homo sapiens) (P31749 whole entry): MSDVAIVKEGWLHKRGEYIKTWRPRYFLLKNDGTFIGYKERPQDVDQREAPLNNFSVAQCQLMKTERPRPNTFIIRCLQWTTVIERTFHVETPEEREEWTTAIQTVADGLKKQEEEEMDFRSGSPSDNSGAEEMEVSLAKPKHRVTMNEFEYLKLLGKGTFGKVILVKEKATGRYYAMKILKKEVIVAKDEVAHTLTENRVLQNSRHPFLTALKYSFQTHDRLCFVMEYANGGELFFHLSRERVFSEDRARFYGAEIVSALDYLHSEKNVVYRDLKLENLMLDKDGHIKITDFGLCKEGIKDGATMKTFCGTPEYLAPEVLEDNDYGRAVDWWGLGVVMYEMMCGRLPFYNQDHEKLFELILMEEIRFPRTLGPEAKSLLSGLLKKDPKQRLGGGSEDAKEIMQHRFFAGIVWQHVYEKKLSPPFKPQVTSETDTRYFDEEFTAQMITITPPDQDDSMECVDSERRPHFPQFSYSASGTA
T1 sequence (P40763 whole entry): as the sequence (P42227 whole entry) above, with D760E counted along it

IC50 [2] [µM]	inhibition [3]	IC50 (MDA-MB-231 [5]) [µM]	inhibition (NIH3T3)	inhibition [13]	Activity [14] [%]	Activity [17]	Activity [18]	SMILES	Activity (Glioma cell [1])	inhibition (MDA-MB-231 [4])	Activity (MCF7)	Activity (U-251 [6])	Activity (U-251 [7])	IC50 [8] [µM]	inhibition (INH) [9] [%]	Activity [10]	Activity (U-251 [11])	inhibition (INH) [12] [%]	Activity (MDA-MB-231 [15])	Activity (Glioma cell [16])	other results
3.2	Active	6.6	inactive	Active	49	Dose-dependent effect	inactive	C/C=C(\C)C(=O)O[C@H]1C[C@@H](C)[C@]2(OC)CC[C@](C)(/C=C3/OC(=O)C(COC(C)=O)=C31)O2	Active	Active	Dose-dependent effect	inactive	inactive	8.2	25	Toxic	inactive	45	Dose-dependent effect	Active	Activity [19]: inactive
2.6	Active	6.5	inactive	Active	36	Dose-dependent effect	inactive	C/C=C(\C)C(=O)OCC1=C2/C(=C\[C@@]3(C)CC[C@](O)(O3)[C@H](C)C[C@@H]2O)OC1=O	Active	Active	Dose-dependent effect	inactive	inactive	9.6	25	Toxic	inactive	45	Dose-dependent effect	Active	Activity [19]: inactive
2.2	Active	1.8	inactive	Active	68	Dose-dependent effect	inactive	C/C=C(\C)C(=O)O[C@H]1C[C@@H](C)[C@]2(O)CC[C@](C)(/C=C3/OC(=O)C(COC(C)=O)=C31)O2	Active	Active	Dose-dependent effect	inactive	inactive	7.5	25	Toxic	inactive	45	Dose-dependent effect	Active	Activity [19]: inactive
